Experimental data: ChEMBL document CHEMBL4513216, “Probing the Open Global Health Chemical Diversity Library for Multistage-Active Starting Points for Next-Generation Antimalarials” (ACS Infect Dis, 2020)

Assay: Toxicity liver stage against HepG2, at 10uM
Assay type: cell-based
Design: test concentration 10 uM, cell line HepG2-A16-CD81EGFP
Settings: human, HepG2-A16-CD81EGFP cells; read-out: INHIBITION
In short: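 Uninfected HepG2-A16-CD81EGFP cells, 3 × 10^3 per well, 1536-well, plated on prespotted compound at 10 μM final, parasite-free screening media added to match infected plates; puromycin 10 μM positive, DMSO 0.5% negative; run in parallel with 48 h PbLuc assay at 37 °C, 5% CO2; viability by CellTiter-Glo luminescence, normalized to controls.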

Row | Structure (SMILES) | cytotoxicity at 10 µM [%]
1 | c1cnc2[nH]nc(C3CCN(Cc4ccsc4)CC3)c2c1 | -27.3
2 | CCC(NC(=O)C1CC1)c1ccccc1OCC(=O)N1CCCC1 (stereo not given) | -9.16
3 | NC(=O)CN1CCC(C(=O)NCCn2cc(Cl)cn2)CC1 | -45.6
4 | CCc1noc(CN(CC)Cc2cc3cc(C)ccc3[nH]c2=O)n1 | 2.7
5 | Cc1[nH]c(=O)[nH]c(=O)c1CC(=O)N1CCC(Oc2ccc(F)cc2)CC1 | 4.42
6 | COc1ccc(CCn2ccnc2-c2cc3n(n2)CCCNC3)cc1 | 8.07
7 | O=S(=O)(NCC(O)c1cccs1)c1ccccc1Cl (stereo not given) | -67
8 | Cc1ccc(OC2(C(=O)O)CCN(C(=O)c3nc(C)oc3C)CC2)cn1 | -9.41
9 | CN(C)c1ccc(NC(=O)N2CCCCCC2c2ccncc2)cn1 (stereo not given) | 0.462
10 | CCc1nc(C2NC3(CCCC3)C(=O)N2CC2CC2)cs1 (stereo not given) | -1.09
11 | CC(CNS(N)(=O)=O)Oc1cccc(Cl)c1 (stereo not given) | 2.24
12 | N#Cc1ccc(N2CCC3(CC2)CC(OCc2cccnc2)CO3)cc1 (stereo not given) | 38.8
13 | NC(=O)N1CC(OCc2cccc3ccccc23)C1 | -0.396
14 | Cc1ccnc(NCCCN2CCc3ccccc32)n1 | 0.979
15 | Cn1cc(C2COC3(CCN(C(=O)c4cccn4C)CC3)C2)cn1 (stereo not given) | -75.4
16 | CCCc1noc(CCC(=O)N2CCCC(c3ccn[nH]3)C2)n1 (stereo not given) | 12.2
17 | O=c1[nH]cnc2c1CCN(S(=O)(=O)c1cccc(OC(F)(F)F)c1)C2 | -2.87
18 | CC(C)(C)NC[C@@H]1CCC[C@@H]2CN(Cc3csnn3)C[C@@H]21 | -134
19 | Cc1ccc(CN(C)C(=O)CN2CCCCC2Cn2cncn2)o1 (stereo not given) | 0.508
20 | O=C(Cc1csc(-c2ncccn2)n1)N1CCN2CCCCC2C1 (stereo not given) | 7.94
21 | c1ccc(OCC2CC3(CCN(CC4CCOCC4)CC3)CO2)nc1 (stereo not given) | -1.37
22 | OC(CN1CCOCC1)c1ccc(Br)cc1 (stereo not given) | -6.58

Row | Structure (SMILES) | cytotoxicity at 10 µM [%]
23 | CCOc1ccc(Cl)c(C(=O)NCCC(=O)Nc2ccncc2)n1 | -13.9
24 | CCOC(=O)NC1CCCN(Cc2ccc(-n3cncn3)c(C)c2)C1 (stereo not given) | 2.12
25 | Clc1cccc(C(CNCc2ccccn2)N2CCOCC2)c1 (stereo not given) | -12
26 | CN1C[C@@H](NC(=O)c2cc(F)cc(F)c2)C[C@H]1C(=O)NCc1ncc[nH]1 | -6.25
27 | CCc1nnc(CN2CCN(C(=O)c3cc4ccccc4[nH]3)CC2)o1 | -0.385
28 | Cc1ccccc1CN(C)Cc1nc2c(cnn2C)c(=O)[nH]1 | 2.51
29 | O=C(O)CSc1nnc(-c2cn[nH]c2)n1-c1ccccc1C(F)(F)F | 1.2
30 | CCc1ncc(CN2CCC(CCc3ccccc3)CC2)cn1 | -175
31 | CC(C)c1cc(N2CCC3(CCN(C)C3)C2)ncn1 (stereo not given) | -11.8
32 | COCCN1C(=O)[C@]2(CC[C@@H]3CN(C(=O)NC(C)C)C[C@@H]32)N=C1C | -57.5
33 | COc1ccnc(N2CCC(=O)N(CC3CC3)C(C(C)C)C2)n1 (stereo not given) | 1.73
34 | CS(=O)(=O)N[C@@H]1CCO[C@]2(CCN(C(=O)C3=CCCC3)C2)C1 | 0.693
35 | COCCC1CCN([C@@H]2c3ccccc3C3(CCNCC3)[C@H]2O)CC1 | 1.35
36 | Cc1cc(N2CCCC2c2cnccn2)ncn1 (stereo not given) | 2.44
37 | O=C(O)C1(Cc2cc(-c3ccccc3F)no2)CCOCC1 | -9.41
38 | CCC(C)NS(=O)(=O)Cc1cccc(NC(=O)c2cc[nH]c2C)c1 (stereo not given) | 3.77
39 | Cc1cnccc1CN(C)C1CCN(c2ncnc3[nH]cnc23)CC1 | -42.9
40 | CC(NC(=O)Nc1cccnc1N1CCCC1)c1nncn1C (stereo not given) | -10.1
41 | COc1cccc(Cl)c1C(C(=O)O)N(C)Cc1c(C)n[nH]c1C (stereo not given) | -1.89
42 | O=C(c1ccc(O)c(Cl)c1)N1CCC(c2n[nH]c(C3CC3)n2)CC1 | 6.91
43 | O=C1CC(c2ccccc2F)c2c(n3ccsc3nc2=O)N1 (stereo not given) | -5.93
44 | CN(C)C(=O)CN1CCC2(CCCN(Cc3cccnc3)C2)C1=O (stereo not given) | -103

Row | Structure (SMILES) | cytotoxicity at 10 µM [%]
45 | O=C(NC1CCC1)c1n[nH]c2c1CNCC2 | 1.67
46 | NC(=O)CSc1ccccc1NC(=O)C1CCCCC1 | -127
47 | N#Cc1ccccc1N1CCC(Nc2nccnc2C#N)CC1 | 12.9
48 | Cc1ccc(C(=O)Nc2cc(C(C)C)n[nH]2)cn1 | 55.8
49 | Cc1ccccc1-n1ncc(C(=O)N2CCCC2c2cnn(C)c2)c1C (stereo not given) | -4.84
50 | CCc1ncncc1C(=O)N1CCCC(n2nc(C)nc2C)C1 (stereo not given) | -6.54
51 | CCC(Nc1ncccn1)c1ccc(OC)cc1 (stereo not given) | -12.6
52 | O=C(c1cccnc1)N1CCC2(CC1)COC(COc1ccccn1)C2 (stereo not given) | -0.735
53 | CCc1nnc2n1CCN(C(=O)c1cc(Br)c[nH]1)C2 | -7.93
54 | CCCS(=O)(=O)N1CCC2(CC1)CCn1c(-c3cnn(C)c3)cnc12 | -142
55 | Cc1cnn(-c2ccc(S(=O)(=O)N(C)CC(F)F)cc2F)c1 | 9.75
56 | O=C(CN1CCOC1=O)N(Cc1ccccc1)Cc1nccs1 | 0.84
57 | CN(c1ncc(S(N)(=O)=O)s1)C1CCc2ccccc2C1 (stereo not given) | 11.1
58 | Cc1ccc(S(=O)(=O)NC(C)C#N)cc1Br (stereo not given) | 0.727
59 | Cc1nc(CN2C(=O)CC[C@H]3[C@@H]2CCN3C(=O)c2ccsc2)cs1 | 1.8
60 | O=C1NCC2(CCCN(C(=O)c3ccc4c(c3)CCCO4)CC2)O1 (stereo not given) | -19.7
61 | O=C(NC1CCCN(c2ncccn2)C1)c1ccoc1 (stereo not given) | -4.56
62 | Cc1cc(C)n(CC2CCCN2C(=O)c2ccnc(N(C)C)c2)n1 (stereo not given) | -16.8
63 | COc1cc(N2CCC(c3nccn3Cc3ccccn3)CC2)ncn1 | -14.2
64 | COc1ccccc1CCN(C)C(C)c1nc(-c2cccnc2)no1 (stereo not given) | -2.04
65 | CN(C)C(=O)CN1CCCC1c1nc(N)ncc1-c1ccc(F)cc1 (stereo not given) | -8.94
66 | CC(C)n1ccnc1CN1CCCN(C(=O)COC2CCCC2)CC1 | -0.602

Row | Structure (SMILES) | cytotoxicity at 10 µM [%]
67 | Cc1ccc(CN(C)C(=O)C(C)n2cncn2)o1 (stereo not given) | -3.33
68 | CC(=O)N1CCN(CC(=O)N2CCN(c3cccc(C)c3)CC2)CC1 | -3.83
69 | CC(C)n1cnnc1C1CCCN(S(=O)(=O)CC2CCCC2)C1 (stereo not given) | -11.7
70 | Cc1cccc(N(CCC(N)=O)CC(=O)NC2CCCC2)c1 | -20
71 | OCC1CCC2(CC1)CN(Cc1ccccc1F)Cc1ccccc1O2 (stereo not given) | 3.68
72 | CN(C)CCn1ccnc1C1CCCN(c2ncc(Cl)cc2F)C1 (stereo not given) | -1.75
73 | Cc1nc(N2CCOCC2)nc2c1CCN(C(=O)N1CCCC1)CC2 | 0.64
74 | Cn1ccc(C(=O)NC2CCC23CCN(Cc2cccnc2)CC3)c1 (stereo not given) | -12.1
75 | CS(=O)(=O)C1(C(=O)NC2CCc3nccn3C2)CCCC1 (stereo not given) | -14
76 | CCNC(=O)[C@@H]1C[C@H](NC(=O)Cc2ccsc2)CN1Cc1ccc(C)o1 | -11.8
77 | Cc1ccc(C(C)NC(=O)Cc2c(C)nc3cc(=O)[nH]n3c2C)s1 (stereo not given) | -0.159
78 | COc1ccnc(N2CCN(C(=O)c3csc(C)n3)CC2)n1 | 0.313
79 | COCCN1CCN(C(C)C(=O)Nc2ccnn2C(C)C)CC1 (stereo not given) | -8.83
80 | CC(C)=CCN1C[C@@H]2CC[C@H]1CN(C(=O)c1c[nH]c(=O)c(Cl)c1)C2 | -14.5
81 | CC(C)c1nccn1C1CCCN(C(=O)c2cc(C3CC3)on2)C1 (stereo not given) | -7.37
82 | Cc1cc(C)n(CC2CN(CCC(=O)NC3CCCCC3)CCO2)n1 (stereo not given) | -2.95
83 | Cc1nc(CN(C)C2CCN(CC3CCCCC3)C2)no1 (stereo not given) | -7.49
84 | O=C1CSC(c2ccc(O)c(Cl)c2)c2c(n(C3CCOCC3)[nH]c2=O)N1 (stereo not given) | -3.08
85 | Cc1ncc(C(=O)N2CCCC(n3cccn3)C2)s1 (stereo not given) | -5.8
86 | CCN(CC)C(=O)c1cnc(Sc2nccn2C)c(Cl)c1 | -61.1
87 | CN(C)C(=O)CN1C(=O)CCC12CCN(Cc1ccc(F)cc1)CC2 | 7.8
88 | O=C(CN1CCCC1Cn1cncn1)Nc1ccc(Cl)cn1 (stereo not given) | -5.89

Row | Structure (SMILES) | cytotoxicity at 10 µM [%]
89 | Cc1csc(CNCC2CCCN(C(=O)OC(C)(C)C)C2)n1 (stereo not given) | -6.82
90 | O=C(C1CCCCC1)N1CCCC2(CCN(c3cnccn3)CC2)C1 | 6.59
91 | CC(C)(C)CN(CCO)C(=O)Nc1cccc(N2CCNC2=O)c1 | -17.2
92 | CS(=O)(=O)NC(c1ccccc1)c1ccc2c(c1)CCCO2 (stereo not given) | 0.682
93 | CC(C)(C)C(=O)NCC(=O)NC1CC(c2cccc(Cl)c2)C1 (stereo not given) | -1.72
94 | O=C1COC2(COCCN(Cc3ccsc3)C2)CN1c1ccc(F)cc1 (stereo not given) | 2.83
95 | COCCOc1ncccc1CNCc1c(C)nn(C)c1N(C)C | -9.36
96 | O=C(c1cncc2ccccc12)N1CCC[C@@H]1CO | 2.37
97 | O=C(CCCc1ccccn1)N1CCCC1c1noc(C2CC2)n1 (stereo not given) | -4.47
98 | COCCC1(CO)CCCN(Cc2ccc(F)c(C)c2)C1 (stereo not given) | -1.31
99 | CC(=O)N1C[C@H]2CC[C@@H](C1)N(S(=O)(=O)c1cc(F)ccc1C)C2 | 2.91
100 | O=C1CN(c2ccc(CNC(=O)c3ccc[nH]3)cc2F)CCN1 | 1.28
101 | COc1ccc(C(=O)N2CCCC2c2cnn(C)c2)cn1 (stereo not given) | -3.63
102 | CCO[C@H]1CC[C@H]2[C@@H]1OCCN2C(=O)COc1ccccc1 | -88.5
103 | CN(Cc1ccco1)C(=O)CN1CCOC(Cn2cccn2)C1 (stereo not given) | -9.91
104 | Cc1cc(C)n(CC(=O)NCc2ccccn2)n1 | 3.86
105 | CC1=N[C@@]2(CC[C@@H]3CN(Cc4ccccc4)C[C@@H]32)C(=O)N1CC1CC1 | -0.302
106 | Cc1cncc(C(=O)N2CCC(Cn3cc(-c4ccsc4)nn3)CC2)c1 | -6.69
107 | CC(C)N1CCC(NC(=O)NCc2ccccc2)CC1 | 5.89
108 | COc1cc(C2CC(=O)Nc3c2cnn3C)ccc1O (stereo not given) | 45.5
109 | CNC(=O)c1cc2c(nc1NCC1CC1)CCN(c1ccncn1)CC2 | 3.17
110 | c1ccc(COC[C@H]2CC[C@H]3[C@H](CCN3c3ncccn3)O2)nc1 | -78
